Assay results collected from several papers.
Compare with care: the assays were run in different laboratories.
Target: Phosphorylase b kinase gamma catalytic chain, liver/testis isoform (PHKG2, Homo sapiens, UniProt P15735)
One construct used (P15735 1-406): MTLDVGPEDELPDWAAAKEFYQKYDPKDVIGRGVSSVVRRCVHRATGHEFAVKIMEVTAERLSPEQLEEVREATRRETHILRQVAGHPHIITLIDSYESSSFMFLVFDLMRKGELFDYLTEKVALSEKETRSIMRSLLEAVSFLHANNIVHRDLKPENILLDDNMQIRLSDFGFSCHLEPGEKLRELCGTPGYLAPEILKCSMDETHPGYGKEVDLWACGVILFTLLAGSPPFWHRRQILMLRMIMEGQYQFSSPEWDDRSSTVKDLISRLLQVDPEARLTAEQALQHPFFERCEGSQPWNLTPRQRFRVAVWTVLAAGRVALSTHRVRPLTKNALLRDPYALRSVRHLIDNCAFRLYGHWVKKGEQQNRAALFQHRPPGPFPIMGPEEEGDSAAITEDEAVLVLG

Cc1cnc(Nc2ccc(C(=O)N3CCC(N4CCCC4)CC3)cc2)nc1-c1cc2ccccc2s1  remaining binding (binding, competition with immobilised ligand; 1 µM): 51%
CCS(=O)(=O)c1cc2cc(C[C@@](O)(CC(C)(C)c3ccc(F)cc3C(N)=O)C(F)(F)F)[nH]c2cn1  remaining binding (cell-free assay, competition with immobilised ligand; 1 µM): 100%
O=C(NCC1CCOCC1)c1n[nH]cc1NC(=O)c1c(F)cccc1F  remaining binding (binding, competition with immobilised ligand; 1 µM): 96%
FC(F)(F)Oc1cccc(-c2cnc3ccc(-c4ccncc4)nn23)c1  remaining binding (cell-free assay, competition with immobilised ligand; 5 µM): 22%
N[C@H]1CCN(c2nccc(-c3cnn4ncccc34)n2)C1  remaining binding (binding; 1 µM): 77%
C[C@@H](c1ccc(-n2cnc3c(N)ncnc32)cc1)N1CCc2nn(C)c(Cc3ccccc3)c2C1=O  remaining binding (binding, competition with immobilised ligand; 0.1 µM): 100%
CN(C)C(=O)Cn1cc(-c2nc([C@@](C)(c3ccc(-c4cnc(N)nc4)cc3)C3CC3)no2)cn1  remaining binding (cell-free assay, competition with immobilised ligand; 1 µM): 80%
COc1ncc2cc3ccccc3nc2c1C#N  remaining binding (cell-free assay, competition with immobilised ligand; 5 µM): 100%
C[C@H]1CCN(c2nccc(-c3cnn4ncccc34)n2)C1  remaining binding (binding; 1 µM): 79%
CNC(=O)Nc1ccc2c(c1)[C@@]1(CC2)OC(=O)N(CC(=O)N(Cc2ccc(F)cc2)[C@@H](C)C(F)(F)F)C1=O  remaining binding (cell-free assay, competition with immobilised ligand; 1 µM): 100%
COc1cnc(Nc2cccc(S(N)(=O)=O)c2)nc1N1CCN(c2ccccc2)C(=O)C1  remaining binding (binding, competition with immobilised ligand; 1 µM): 100%
CN(C)c1nccc(-c2cnc3ncccn23)n1  remaining binding (binding; 1 µM): 89%
C[C@H](c1cccc(C#N)c1)n1cc(Cl)cc(C(N)=O)c1=N  remaining binding (cell-free assay, competition with immobilised ligand; 1 µM): 100%
O=C(NCCCN1CCOCC1)c1ccc(Nc2ncc(Cl)c(-c3ccc(Cl)s3)n2)cc1  remaining binding (binding, competition with immobilised ligand; 1 µM): 60%
F[C@@H]1CCN(c2nccc(-c3cnn4ncccc34)n2)C1  remaining binding (binding; 1 µM): 100%
Nc1ncc2c(n1)-c1c([nH]c3ccc(C#CC4CC4)cc13)CCCC2  remaining binding (binding, competition with immobilised ligand; 1 µM): 100%
N#CC1(c2ccccn2)CCN(Cc2cc(C(=O)N3CCCC3)c(=O)n3ccccc23)CC1  remaining binding (cell-free assay, competition with immobilised ligand; 1 µM): 85%
COc1ccnn2ncc(-c3ccnc(N(C)C)n3)c12  remaining binding (binding; 1 µM): 82%
O=C(NCCCC1CCCCC1)c1ccc(CNC(=O)c2cnn(-c3ccccc3)c2C(F)(F)F)cc1  remaining binding (cell-free assay, competition with immobilised ligand; 0.1 µM): 100%
CN(C)c1ncc(F)c(-c2cnn3ncccc23)n1  remaining binding (binding; 1 µM): 69%
O=C(c1ccc(Nc2ncc(Cl)c(-c3cc4ccccc4s3)n2)cc1)N1CCC(N2CCCC2)CC1  remaining binding (binding, competition with immobilised ligand; 1 µM): 74%
